# According to publication PMC11604526 (Cell Reports Medicine, 2024):
# Entries after “also recorded” stand apart in the source; their conditions may differ.
# Key:
# [1] = molecular target: GAT-1-Synt1A complex (Mus musculus, UniProt P31648); type: in vivo; settings: intranasally given days 5-11 after photothrombotic stroke; n = 5
# Method in brief: (§1)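 Dissected tissue was lysed on ice for 30 min in ice-cold RIPA buffer (50 mM Tris-HCl pH 7.4, 150 mM NaCl, 1 mM EDTA, 1% NP-40, 0.1% SDS, 0.5% deoxycholate, protease inhibitors). Lysates were spun at 12,000 ×g for 15 min at 4°C, and supernatant was precleared 1 h at 4°C with protein G magnetic beads before co-IP. Blots were probed with anti-GAT-1 (1:4000) and anti-syntaxin1A (1:4000).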
# [2] = system: mice with photothrombotic stroke; test: Motor function; type: in vivo, mouse
# Method in brief: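 Photothrombotic stroke was induced with rose bengal, holding body temperature at 37 ± 0.5°C. For grid walking, each mouse walked freely for 5 min on a wire grid 50 cm high. For the cylinder task, mice explored a clear cylinder (15 cm tall, 10 cm diameter) for 5 min, and only rears with both forelimbs clearly visible were timed. Tests ran 7 days before stroke and at set days after stroke.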
# [3] = molecular target: GAT-1 (Mus musculus, UniProt P31648); test: 3H-GABA uptake assay in cultured neurons; type: cell-based; settings: 1 h drug preincubation; 10 nM 3H-GABA + 30 μM GABA, 37°C 1 h; n = 5
# Method in brief: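 Primary cortical neurons from E16 mice were grown on poly-L-ornithine in Neurobasal with 2% B27. Cells were rinsed twice in 37°C HBSS, equilibrated 10 min, then preincubated 1 h in drug-containing HBSS. Uptake was started with 3H-GABA (10 nM final) plus unlabeled GABA (30 μM final), 37°C for 1 h. It was stopped by three ice-cold HBSS washes, solubilised in 0.1 M NaOH, and read by scintillation counting plus BCA protein assay. Analysis used a two-tailed t test.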
# [4] = system: GAT-1; test: 3H-GABA uptake in HEK293 cells overexpressing GAT-1; type: cell-based; settings: n = 5
# Method in brief: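 HEK293 cells were kept in MEM with 10% FBS and transduced with lentiviral GAT-1-EGFP. These GAT-1-overexpressing cells were incubated with peptide (100 nM), or with the mutant control peptide at the same concentration, before 3H-GABA uptake was measured.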
# [5] = system: extracellular GABA ([GABA]o); test: Extracellular GABA in peri-infarct cortex; type: in vivo, mouse; settings: intranasal administration; Figure S6A; n = 5
# Method in brief: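 A CMA7 microdialysis probe was placed in peri-infarct cortex (AP 0, ML −0.65, DV −1.5 mm from bregma). It was perfused at 1 μL/min with bicarbonate-buffered saline containing 10 mM glucose. Dialysate was collected in 20-min fractions over 2 h, and the second fraction was analysed. GABA was measured by ELISA (activator, 37°C for 15 min in the dark, stop solution, A450).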
# [6] = system: layer 5 peri-infarct pyramidal neurons; test: Whole-cell recordings in acute brain slices from treated mice; type: in vivo, mouse; settings: intranasal administration
# [7] = system: pyramidal neurons in the peri-infarct cortex; test: Fiber photometry of GCaMP6s Ca2+ signal; type: in vivo, mouse; settings: intranasal administration; Figures S6F, S6G
# Method in brief: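 AAV-CaMKII-GCaMP6s was injected into the peri-infarct cortex (AP 0, ML −2.0, DV −1.3 mm from bregma). An optical fibre (230 μm OD, 0.37 NA) was implanted at the same site. GCaMP6s fluorescence was excited with a 488 nm LED at 20 μW at the fibre tip and recorded by fibre photometry.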
# [8] = system: rats subjected to tMCAO; test: Sensorimotor function after tMCAO; type: in vivo; settings: rat tMCAO, intranasal days 5-11 after stroke
# Method in brief: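 For grid walking, rats walked 5 min on a wire grid 60 cm high. For the cylinder task, rats explored a cylinder (30 cm tall, 20 cm diameter) for 5 min. For sticky tape, rats were handled 30 min/day for 3 days first. Ratio of interest = seconds attending to stimulus/30, averaging the best two trials. Sticky-tape ratio = left forepaw ratio/right forepaw ratio.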
# [9] = system: rats subjected to tMCAO; test: Morris water maze after tMCAO; type: in vivo; settings: rat tMCAO, intranasal days 5-11
# Method in brief: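 Rats were habituated to the maze (180 cm diameter, opacified water, drained daily) 1 day beforehand. In learning trials, rats swam up to 60 s to reach a hidden platform 1.2 cm below the surface. A probe trial without the platform ran 24 h after the last learning trial. Swimming was recorded by overhead video tracking.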
# [10] = Concentration of ZLQ-3-1 in brain tissue; type: in vivo, rat; settings: intranasal delivery; brain homogenate, LC-MS/MS
# Method in brief: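 Brain tissue was quantified by LC-MS/MS with verapamil run alongside. The test compound eluted at 1.45 min and verapamil at 1.65 min.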
# [11] = molecular target: GAT-1-Synt1A interaction (Rattus norvegicus, UniProt P23978); test: Co-IP of Synt1A-GAT-1 complexes after tMCAO; type: in vivo; settings: intranasally given days 5-11 after stroke
# Method in brief: as §1
# [12] = system: extracellular GABA ([GABA]o); test: Extracellular GABA after tMCAO; type: in vivo, rat; settings: intranasal delivery; Figure 6F; n = 5
# [13] = system: infarct volume; test: Infarct volume; type: in vivo; settings: Nissl staining 12 days after stroke; n = 8
# Method in brief: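 Coronal 40 μm vibratome sections were stained in Nissl solution at 40°C for 10 min. Infarct size was measured on microscope images.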
# [14] = system: mice; test: Open field test; type: in vivo, mouse; settings: 5 min; n = 14
# [15] = system: mice; test: Conditioned place preference; type: in vivo, mouse; settings: n = 10
# Method in brief: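 During pretest and test, mice had free access to both chambers for 15 min. Vehicle-group mice received vehicle injections morning and afternoon; all other steps matched the compound group. Apparatus was cleaned with 75% alcohol after each pretest, training and test session.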
# [16] = 5 mg/kg intranasally days 5-11 after stroke, test day 12
substance,measurement,setting,value
Glucose-D-Arg-Dmt-Cha-D-Lys-D-Arg-NH2 [ZLQ-3-1],"stroke-induced GAT-1-Synt1A interaction, intranasal dosing",[1],reversed stroke-induced GAT-1-Synt1A interaction
same,"impairment of motor functions, intranasal 5 mg/kg",[2]; [16],attenuated the impairment of motor functions
same,motor functional recovery of ZLQ-3-1-treated versus ZLQ-3-treated mice,[2]; [16],better motor functional recovery than ZLQ-3-treated mice
same,"impairment of motor functions, intraperitoneal dosing","[2]; 2.5, 5, 10, or 20 mg/kg i.p. days 5-11 after stroke, test day 12",attenuated the impairment of motor functions dose dependently
same,"long-term motor functional recovery, WT mice","[2]; intranasal treatment days 5-11 after stroke, Figure S5K",long-lasting motor functional recovery effects
same,3H-GABA uptake in cultured neurons,[3],significantly increased ^3H-GABA uptake
same,"reuptake of GABA by GAT-1, HEK293 cells overexpressing GAT-1",[4],did not directly affect the reuptake of GABA by GAT-1
same,stroke-induced increase in extracellular GABA,[5],reversed stroke-induced increases in extracellular GABA
same,stroke-induced increase in tonic inhibition,"[6]; Figures S6B, S6C",reversed stroke-induced increases
same,inhibitory synaptic transmission (sIPSC),"[6]; Figures S6D, S6E",increased inhibitory synaptic transmission
same,"stroke-induced decline in cortical excitability, WT mice",[7],prevented stroke-induced decline in cortical excitability
same,foot faults in the grid-walking task,[8],decreased foot faults
same,forelimb sticky-tape ratio in modified sticky-tape test,[8],increased forelimb sticky-tape ratio
same,forelimb symmetry index in the cylinder task,[8],decreased
same,somatosensory and motor functions,"[8]; tests days 4, 12, 19, 26",significantly improved somatosensory and motor functions
same,swimming speed,[9],did not affect swimming speed
same,target entries in the probe test,[9],increased target entries
same,time spent in target quadrant in the probe test,[9],increased
same,latency (time to reach the platform),[9]; training trials,significantly decreased latency
same,brain exposure of ZLQ-3-1 (time course of concentrations in brain tissue),[10],rapid and long-lasting brain exposure; also recorded: high brain exposure
same,stroke-induced GAT-1-Synt1A interaction in the hippocampus,[11],reversed stroke-induced GAT-1-Synt1A interaction
same,stroke-induced GAT-1-Synt1A interaction in the peri-infarct cortex,[11],reversed stroke-induced GAT-1-Synt1A interaction
same,stroke-induced increase in [GABA]o in the peri-infarct cortex,[12],reversed
same,infarct volume,[13],did not change infarct volume
same,"locomotor activity (open field test: total distance, velocity)",[14],did not affect locomotor activity
same,conditioned place preference,[15],did not affect
